The source made the active and inactive calls. The calls are words filed in the database; no cut-off is given here.
Key:
Mus musculus [1] = experiment: Antinociceptive effect in intrathecally dosed NY1DD transgenic mouse after 6 hrs by heat tail flick test; format: functional
How it was run: (§1)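 Male mice aged 10–12 weeks, housed on a 12-h light/dark cycle. Radiant heat was aimed at the dorsal tail and the latency to flick was recorded. Dosing volumes were 5 μl per mouse for i.c.v. and i.t. and 10 ml/kg for s.c. At least three groups of 8–10 mice per paradigm; each mouse was used once. ED50 with 95% confidence intervals came from a parallel line assay.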

Mus musculus [2] = experiment: Antinociceptive effect in icv dosed NY1DD transgenic mouse after 1 hr by heat tail flick test; format: functional; how it was run: as §1
Mus musculus [3] = organism: Mus musculus; experiment: Antinociceptive effect in NY1DD transgenic mouse assessed as partial agonist response at 2.5 nmol by heat tail flick test; format: functional
Mus musculus [4] = experiment: Antinociceptive effect in NY1DD transgenic mouse assessed as partial agonist response at 8 nmol, icv by heat tail flick test; format: functional
Mus musculus [5] = experiment: Antinociceptive effect in […] dosed sickle cell anemic NY1DD transgenic mouse after 10 mins by heat tail flick test; format: functional
Mus musculus [6] = experiment: Antinociceptive effect in icv dosed C57BL/6J mouse after 10 mins by heat tail flick test; format: functional; how it was run: as §1
Mus musculus [7] = organism: Mus musculus; experiment: Decrease in analgesic activity in CCL5 pretreated C57BL/6J mouse; format: functional, organism-based
How it was run: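 C57BL/6J mice were pretreated i.c.v. with murine RANTES (CCL5) at two doses 20 min before i.c.v. morphine, then tested by radiant heat tail-flick. The antagonist ED50 of RANTES was given with a 95% confidence interval. For reversal, 50 ng Met-RANTES per mouse was given 2 h before RANTES.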

Mus musculus [8] = experiment: Antinociceptive effect in sc dosed sickle cell anemic NY1DD transgenic mouse after 60 mins by heat tail flick test; format: functional; conditions: 1 h; how it was run: as §1
Mus musculus [9] = experiment: Antinociceptive effect in sc dosed C57BL/6J mouse after 60 mins by heat tail flick test; conditions: 1 h
Mus musculus [10] = experiment: Antinociceptive effect in intrathecally dosed C57BL/6J mouse after 10 mins by heat tail flick test; format: functional; how it was run: as §1
Mus musculus [11] = experiment: Antinociceptive effect in icv dosed sickle cell anemic NY1DD transgenic mouse after 10 mins by heat tail flick test; format: functional; how it was run: as §1
Mus musculus [12] = experiment: Reduction of analgesic activity in NY1DD transgenic mouse pretreated with Met-RANTES 2 hrs before drug administration; format: functional, organism-based
How it was run: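 NY1DD mice received Met-RANTES at 50 ng per mouse 2 h before the test drug. Analgesia was measured by radiant heat tail-flick.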

Mus musculus [13] = organism: Mus musculus; experiment: Down-regulation of CCR5 mRNA expression in sickle cell anemic NY1DD transgenic mouse; format: functional, organism-based
How it was run: (§2)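 C57BL/6J and NY1DD mice received 25 pmol per mouse of drug or 0.9% saline (5 μl). Brains were removed 10 min later, frozen in liquid N2 and used for RNA isolation and cDNA microarray hybridization (control RNA labeled with Cy3-dCTP; 42°C for 16 h).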

[14] = target: T1, C-C chemokine receptor type 5 (Mus musculus, UniProt P51682); experiment: Binding affinity to CCR5 in NY1DD transgenic mouse brain membrane; format: tissue-based
T1 sequence (P51682 whole entry): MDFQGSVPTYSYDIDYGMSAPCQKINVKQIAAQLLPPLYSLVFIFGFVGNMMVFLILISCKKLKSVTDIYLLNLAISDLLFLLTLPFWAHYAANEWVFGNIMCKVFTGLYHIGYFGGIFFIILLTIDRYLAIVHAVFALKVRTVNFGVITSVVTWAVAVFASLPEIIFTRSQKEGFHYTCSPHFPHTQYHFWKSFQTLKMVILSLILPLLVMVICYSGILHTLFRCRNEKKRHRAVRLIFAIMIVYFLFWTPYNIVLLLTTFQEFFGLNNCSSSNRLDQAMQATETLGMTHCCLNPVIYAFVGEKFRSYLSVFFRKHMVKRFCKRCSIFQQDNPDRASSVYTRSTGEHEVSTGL
How it was run: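 [3H]Naloxone saturation binding on pooled brains (cerebellum removed) from three mice. Tissue was homogenized in ice-cold Hepes pH 7.4, washed repeatedly with a 90-min ice step to deplete endogenous opiates, and used as a 2% suspension. Incubation was 90 min at room temperature; nonspecific binding was defined with 10 μM naloxone. Samples were filtered on PEI-soaked GF/C and counted by scintillation. Kd came from global fitting. Triplicates; 2–3 experiments, mean ± SEM.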

Mus musculus [15] = organism: Mus musculus; experiment: Down-regulation of CCR5 mRNA expression in C57BL/6J mouse; format: functional, organism-based; how it was run: as §2
[16] = target: T1, C-C chemokine receptor type 5; experiment: Binding affinity to CCR5 in C57BL/6J mouse brain membrane; format: cell membranes
Mus musculus [17] = experiment: Antinociceptive effect in icv dosed sickle cell anemic hBERK1 transgenic mouse after 10 mins by heat tail flick test; format: functional; how it was run: as §1

`Oc1ccc2c3c1O[C@H]1c4[nH]c5c(c4C[C@@]4(O)[C@@H](C2)N(CC2CC2)CC[C@]314)C[C@@]1(O)[C@H]2Cc3ccc(O)c4c3[C@@]1(CCN2CC1CC1)[C@H]5O4` [NORBINALTORPHIMINE] showed an ED50 (Mus musculus [1]) of 0.46 nmol and an ED50 (Mus musculus [2]) of 1.55 nmol.
`Oc1ccc2c3c1O[C@H]1c4[nH]c5ccccc5c4C[C@@]4(O)[C@@H](C2)N(CC2CC2)CC[C@]314` [NALTRINDOLE] was tested, and the Activity (Mus musculus [3]) was 10%.
Work on `O=C1CC[C@@]2(O)[C@H]3Cc4ccc(O)c5c4[C@@]2(CCN3CC2CC2)[C@H]1O5` [NALTREXONE] yielded an Activity (Mus musculus [4]) of 33%.
For `CN1CC[C@]23c4c5ccc(O)c4O[C@H]2[C@@H](O)C=C[C@H]3[C@H]1C5` [MORPHINE], the ED50 (Mus musculus [5]) was 0.085 nmol, the ED50 (Mus musculus [6]) was 2.7 nmol and the Activity (Mus musculus [7]) was “Active”. For the same molecule, the ED50 (Mus musculus [8]) was 2.36 µmol/kg, the ED50 (Mus musculus [9]) was 6.47 µmol/kg and the ED50 (Mus musculus [10]) was 0.088 nmol. The ED50 (Mus musculus [11]) was 3.95 nmol.
For `C=CCN1CC[C@]23c4c5ccc(O)c4O[C@H]2C(=O)CC[C@@]3(O)[C@H]1C5` [NALOXONE], the ED50 (Mus musculus [5]) was 0.045 nmol, the Activity (Mus musculus [12]) was “Active” and the Activity (Mus musculus [13]) was “Active”. For the same molecule, the Kd [14] was 10.5 nM, the Activity (Mus musculus [15]) was “inactive” and the Kd [16] was 20.8 nM. The ED50 (Mus musculus [17]) was 0.03 nmol, the ED50 (Mus musculus [8]) was 2.83 µmol/kg and the ED50 (Mus musculus [11]) was 0.014 nmol.

— ChEMBL document CHEMBL1156450, “Naloxone acts as a potent analgesic in transgenic mouse models of sickle cell anemia” (Proc Natl Acad Sci U S A, 2007)
